The results in this text go back to ChEMBL document CHEMBL1833957, “P1-substituted symmetry-based human immunodeficiency virus protease inhibitors with potent antiviral activity against drug-resistant viruses” (J Med Chem, 2011).

≈ marks a conversion by molar mass, not a printed value.

The nature of series [1]: Cmax in rat at 5 mg/kg, po. The format is ADME, organism-based. Also noted: dose 5 mg/kg, route oral. To be noted: in vivo. In short, it runs like this: (§1)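 Rats given a single 5 mg/kg oral dose with no ritonavir. Plasma Cmax is reported in μg/mL and AUC in μg h/mL.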
Series [2] relates to Liver microsomes. The experiment in a line: Metabolic stability in human liver microsomes assessed as disappearance of the compound after 20 mins in the presence of 0.4 uM CYP3A4 inhibitor ritonavir. The format is ADME, Microsome.
For another series, the system named is Rattus norvegicus. The experiment in a line: Ratio of AUC in rat at 5 mg/kg, po co-administered with 5 mg/kg CYP3A4 inhibitor ritonavir to AUC in rat at 5 mg/kg, po in the absence of CYP3A4 inhibitor ritonavir. It is filed as ADME, organism-based. To be noted: in vivo.
A short description of series [3]: Oral bioavailability in rat at 5 mg/kg co-administered with 5 mg/kg of CYP3A4 inhibitor ritonavir relative to iv dose without ritonavir co-administration. To be noted: in vivo. The format is ADME, organism-based. In short, it runs like this:
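Rats given 5 mg/kg orally with 5 mg/kg ritonavir. Bioavailability (%) is calculated against an IV dose given without ritonavir.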

A short description of series [4]: Metabolic stability in human liver microsomes assessed as disappearance of the compound after 20 mins. To be noted: read-out: Drug metabolism. The format is ADME, Microsome.
The nature of series [5]: AUC in rat at 5 mg/kg, po. It is filed as ADME, organism-based. Also noted: dose 5 mg/kg, route oral. To be noted: plasma. The procedure, abridged:
as §1

Series [6] is described as follows: Oral bioavailability in rat at 5 mg/kg. It is filed as ADME, organism-based. To be noted: in vivo.
In series [7] the test system is Human immunodeficiency virus 1. The series is described as follows: Antiviral activity against HIV1 B26 harboring protease L33F, K45I, M46I, I50V, A71V and V82F mutant infected in human MT4 cells assessed as inhibition of virus-induced cell death after 5 days by MTT assay relative to wild type HIV1 pNL4-3. The format is functional.
The test system of series [8] is Liver microsomes. The series is described as follows: Metabolic stability in human liver microsomes assessed as disappearance of the compound after 20 mins in the presence of 0.4 uM CYP3A4 inhibitor ritonavir.
In series [9] the test system is Human immunodeficiency virus 1. The series is described as follows: Antiviral activity against wild type HIV1 pNL4-3 infected in human MT4 cells assessed as inhibition of virus-induced cell death after 5 days by MTT assay. To be noted: Human immunodeficiency virus 1, pNL4-3, MT4, 120 h. The format is functional, organism-based. The procedure, abridged:
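EC50 measured against wild-type virus in MT-4 cells, with no human serum added.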

The test system of series [10] is Human immunodeficiency virus 1. The series is described as follows: Antiviral activity against wild type HIV1 pNL4-3 infected in human MT4 cells assessed as inhibition of virus-induced cell death after 5 days by MTT assay in presence of 50% human serum. It is filed as functional, organism-based. The following applies: Human immunodeficiency virus 1, pNL4-3, MT4, 120 h.

A short description of series [11]: Cmax in rat at 5 mg/kg, po co-administered with 5 mg/kg of CYP3A4 inhibitor ritonavir. It is filed as ADME, organism-based. Also noted: dose 5 mg/kg, route oral. To be noted: in vivo. In short, it runs like this: (§2)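 Rats given 5 mg/kg orally together with 5 mg/kg ritonavir. Plasma Cmax is reported in μg/mL and AUC in μg h/mL.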
For series [12], the system named is Human immunodeficiency virus 1. The experiment in a line: Antiviral activity against HIV1 A17 harboring protease L10F, V32I, M46I, I47V, Q58E and I84V mutant infected in human MT4 cells assessed as inhibition of virus-induced cell death after 5 days by MTT assay relative to wild type HIV1 pNL4-3. The format is functional.
Series [13] in a line: AUC in rat at 5 mg/kg, po co-administered with 5 mg/kg of CYP3A4 inhibitor ritonavir. The format is ADME, organism-based. The following applies: plasma. In short, it runs like this:
as §2

Series [14] has as its system Human immunodeficiency virus 1. The series is described as follows: Antiviral activity against HIV1 isolate 1 harboring protease L10I, E35D, N37D, M46I, I54V, G57R, L63P, A71V, T74P, I84V, L90M, I93L mutant infected in human MT4 cells assessed as inhibition of virus-induced cell death after 5 days by MTT assay relative to wild type HIV1 pNL4-3. It is filed as functional.

The test system of series [15] is Human immunodeficiency virus 1. The experiment in a line: Antiviral activity against HIV1 harboring protease L10I, I13V, G16A, Q18H, L33F, N37D, M46I, I54V, G57R, Q61H,I62V, L63P, A71L, I72T, L76V, V77I, V82A, N88G, L90M, I93L mutant infected in human MT4 cells assessed as inhibition of virus-induced cell death after 5 days by MTT assay relative to wild type HIV1 pNL4-3. It is filed as functional.

Series [16] in a line: Aqueous solubility of the compound. It is filed as physicochemical. To be noted: buffer.
A short description of series [17]: Permeability of the compound. The following applies: not told; read-out: permeability. It is filed as ADME.

As for `COC(=O)N[C@H](C(=O)N[C@@H](Cc1ccccc1)C[C@H](O)[C@H](Cc1ccc(-c2ccccn2)cc1)NC(=O)[C@@H](NC(=O)OC)C(C)(C)C)C(C)(C)C`, the Cmax in series [1] is 280 ng/mL; in series [11] it was 1550 ng/mL. For the same molecule, the Stability result in the series on Liver microsomes [2] and in the series on Liver microsomes [8] was “Stable” in each case. Moreover, the “Ratio AUC” value in the series on Rattus norvegicus worked out at 25. Further, the bioavailability in series [3] is above 100%; in series [6], 7%. Also, the metabolised at 20 min in [4] was found to be 40%. Further, the AUC in [5] stood at 190 ng·h/mL; in series [13] it was 4880 ng·h/mL. For the same molecule, the “fold change (FC)” value worked out at 29 in [7] and 20 in [12]. The values for the half-maximal effective concentration (EC50) in series [9] and in series [10] were 6 nM and 19 nM, respectively.
In the case of `COC(=O)N[C@H](C(=O)N[C@@H](Cc1ccccc1)C[C@H](O)[C@H](Cc1ccc(-c2cccnc2)cc1)NC(=O)[C@@H](NC(=O)OC)C(C)(C)C)C(C)(C)C`, the values for the maximum concentration (Cmax) in series [1] and in series [11] were 180 ng/mL and 430 ng/mL, respectively. In addition, the Stability entry in the series with Liver microsomes [2] and in the series on Liver microsomes [8] was “Stable” throughout. Also, the “fold change (FC)” value is 29 in [14], 17 in series [15], 3 in series [7] and 2 in series [12]. Besides, the bioavailability in [3] was found to be 25%; in [6], 5%. In addition, in series [4], the metabolised at 20 min was found to be 40%. Besides, the AUC in series [5] was determined as 160 ng·h/mL; in series [13], 740 ng·h/mL. Further, the EC50 in [9] stood at 11 nM; in series [10] it was 35 nM.
In turn, `COC(=O)N[C@H](C(=O)N[C@@H](Cc1ccccc1)C[C@H](O)[C@H](Cc1ccc(-c2cncc(F)c2)cc1)NC(=O)[C@@H](NC(=O)OC)C(C)(C)C)C(C)(C)C` returned a Cmax in [1] of 110 ng/mL. Further, the “fold change (FC)” value was found to be 38 in series [14], 2 in series [15], 3 in [7] and 3 in series [12]. Besides, the metabolised at 20 min in series [4] amounted to 40%. Also, the AUC in [5] amounted to 160 ng·h/mL. The molecule further had a bioavailability in series [6] of 13%. The EC50 in series [9] was 4 nM; in series [10], 24 nM. The molecule further registered a solubility in series [16] of 10.4 µM (≈ 7.51 µg/mL). For the same molecule, in [17], the Papp was 7.3 ×10⁻⁶ cm/s.
Consider `COC(=O)N[C@H](C(=O)N[C@@H](Cc1ccccc1)C[C@H](O)[C@H](Cc1ccc(-c2cnc3ccccc3c2)cc1)NC(=O)[C@@H](NC(=O)OC)C(C)(C)C)C(C)(C)C`, for which the Cmax in [1] is 20 ng/mL; in series [11], 220 ng/mL. Besides, the bioavailability was found to be 63% in series [3] and 1% in series [6]. For the same molecule, the results for the area under the curve (AUC) in [5] and in [13] were 30 ng·h/mL and 1850 ng·h/mL, respectively.
On to `COC(=O)N[C@H](C(=O)N[C@@H](Cc1ccccc1)C[C@H](O)[C@H](Cc1ccc(-c2ccc(OC)cc2)cc1)NC(=O)[C@@H](NC(=O)OC)C(C)(C)C)C(C)(C)C`, for which the “fold change (FC)” value in [14] came to 34; in series [15], 18; in series [7] it was 30; in [12], 48. Besides, the results for the bioavailability in [3] and in series [6] were 14% and 0%, respectively. Also, the EC50 was 1 nM in series [9] and 3 nM in [10]. In addition, the maximum concentration (Cmax) in [11] is 50 ng/mL. Also, the AUC in [13] stood at 270 ng·h/mL.
Take `COC(=O)N[C@H](C(=O)N[C@@H](Cc1ccccc1)C[C@H](O)[C@H](Cc1ccc(-c2cccc(N)c2)cc1)NC(=O)[C@@H](NC(=O)OC)C(C)(C)C)C(C)(C)C`: the Cmax in series [1] and in [11] was 100 ng/mL each time. Besides, the “fold change (FC)” value in [14] came to 9; in series [15] it was 1; in series [7], 3; in series [12] it was 3. Also, the bioavailability in [3] is 5%; in [6], 1%. The results for the area under the curve (AUC) in series [5] and in series [13] were 20 ng·h/mL and 70 ng·h/mL, respectively. Also, the 50% effective concentration (EC50) in [9] came out at 5 nM; in series [10] it was 20 nM.
